We go through 37 compounds from ChEMBL document CHEMBL1121365, “N,N'-Dialkylbis(dichlorophenyl)ethylenediamines and -imidazolidines: relationship between structure and estradiol receptor affinity” (J Med Chem, 1980).

In assay [1] the target is T1, Estrogen receptor (Rattus norvegicus) (UniProt P06211+Q62986). Kind of assay: In vitro affinity for rat Estrogen receptor. The format is protein assay.
Assay [2] addresses T2, Estrogen receptor (Mus musculus) (UniProt O08537+P19785). Kind of assay: (§1) Uterotrophic effect in immature mice as uterine dry weight(mg) relative to body weight(g) at 500 ug/day dose. The format is functional, tissue-based. Conditions: Uterus. The method, boiled down:
(§2)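 Dorfman uterine weight test for estrogenic and antiestrogenic activity. Compounds were dissolved in arachis oil and given subcutaneously. Uterine weight was the read-out.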

Assay [3] has as its target T2, Estrogen receptor (Mus musculus). Description: (§3) Uterotrophic effect in immature mice as uterine dry weight(mg) relative to body weight(g) at 0 ug/day dose. The format is functional, tissue-based. Conditions: Uterus. The method, boiled down:
as §2

For assay [4] the target is unchanged. Description: (§4) Uterotrophic effect in immature mice as uterine dry weight(mg) relative to body weight(g) at 1000 ug/day dose. The format is functional, tissue-based. Conditions: Uterus, in the assay text read “100 ug/day” for “1000 ug/day”. The method, boiled down:
as §2

Assay [5] shares this target. Description: (§5) Uterotrophic effect in immature mice as uterine dry weight(mg) relative to body weight(g) at 2500 ug/day dose. The format is functional, tissue-based. Conditions: Uterus. The method, boiled down:
as §2

Assay [6] has as its target T1, Estrogen receptor (Rattus norvegicus). Kind of assay: In vitro association constant when complexed with the Estrogen receptor in Sprague-Dawley rat; Inhibition less than 10% at a ratio of [3H]estradiol/substance of 10e-4 M. The format is protein assay.
In assay [7] the target is T2, Estrogen receptor (Mus musculus). Kind of assay: Uterotrophic effect in immature mice as uterine dry weight(mg) relative to body weight(g) at 5000 ug/day dose. The format is functional, tissue-based. Conditions: Uterus. The method, boiled down: as §2
The target is the same in assay [8]. Description: Uterotrophic effect in immature mice as uterine dry weight(mg) relative to body weight(g) at 20 ug/day dose. The assay is classed as functional, tissue-based. Conditions: Uterus. A digest of the protocol:
as §2

Assay [9] has the same target. Described as §1. The assay is classed as functional, tissue-based. Conditions: Uterus. The method, boiled down:
(§6)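 Dorfman uterine weight test for estrogenic and antiestrogenic properties. Compounds were dissolved in arachis oil and given sc. Other details are in an earlier paper.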
The source holds these as a separate data set.

The target is the same in assay [10]. Described as §4. The assay is classed as functional, tissue-based. Conditions: Uterus. A digest of the protocol: as §6
For assay [11] the target is unchanged. Kind of assay: Uterotrophic effect in immature mice as uterine dry weight(mg) relative to body weight(g) at 100 ug/day dose. The format is functional, tissue-based. Conditions: Uterus. A digest of the protocol:
as §6

The target is the same in assay [12]. The assay is described as §5. The format is functional, tissue-based. Conditions: Uterus. The method, boiled down: as §6
The source holds these as a separate data set.

The target is the same in assay [13]. Described as §3. The format is functional, tissue-based. Conditions: Uterus. The method, boiled down:
as §6
This is another data set of the same source.

For assay [14] the target is unchanged. Description: Uterotrophic effect in immature mice as uterine dry weight(mg) relative to body weight(g) at 24 ug/day dose. The assay is classed as functional, tissue-based. Conditions: Uterus. The method, boiled down:
as §2

For assay [15] the target is unchanged. Kind of assay: Uterotrophic effect in immature mice as uterine dry weight(mg) relative to body weight(g) at 80 ug/day dose. The format is functional, tissue-based. Conditions: Uterus. A digest of the protocol: as §2
Assay [16] shares this target. Kind of assay: Uterotrophic effect in immature mice as uterine dry weight(mg) relative to body weight(g) at 400 ug/day dose. The format is functional, tissue-based. Conditions: Uterus. The method, boiled down: as §2
Assay [17] has the same target. Kind of assay: Uterotrophic effect in immature mice as uterine dry weight(mg) relative to body weight(g) at 2400 ug/day dose. The assay is classed as functional, tissue-based. Conditions: Uterus. The method, boiled down: as §2

T2 sequence (O08537 whole entry, looked up): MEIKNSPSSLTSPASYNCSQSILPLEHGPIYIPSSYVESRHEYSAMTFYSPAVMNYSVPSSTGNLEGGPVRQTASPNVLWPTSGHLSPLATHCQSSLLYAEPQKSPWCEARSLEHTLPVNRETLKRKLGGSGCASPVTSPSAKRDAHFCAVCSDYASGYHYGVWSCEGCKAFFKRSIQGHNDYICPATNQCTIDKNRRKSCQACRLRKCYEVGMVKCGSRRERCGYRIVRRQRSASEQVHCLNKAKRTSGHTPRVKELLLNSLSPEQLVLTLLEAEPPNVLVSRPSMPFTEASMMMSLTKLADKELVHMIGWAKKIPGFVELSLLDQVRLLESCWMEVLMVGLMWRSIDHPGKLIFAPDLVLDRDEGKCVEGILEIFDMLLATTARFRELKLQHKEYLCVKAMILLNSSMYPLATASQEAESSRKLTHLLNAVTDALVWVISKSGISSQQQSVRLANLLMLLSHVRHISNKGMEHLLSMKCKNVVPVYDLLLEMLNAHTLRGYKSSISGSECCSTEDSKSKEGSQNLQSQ
T2 sequence (P19785 whole entry, looked up): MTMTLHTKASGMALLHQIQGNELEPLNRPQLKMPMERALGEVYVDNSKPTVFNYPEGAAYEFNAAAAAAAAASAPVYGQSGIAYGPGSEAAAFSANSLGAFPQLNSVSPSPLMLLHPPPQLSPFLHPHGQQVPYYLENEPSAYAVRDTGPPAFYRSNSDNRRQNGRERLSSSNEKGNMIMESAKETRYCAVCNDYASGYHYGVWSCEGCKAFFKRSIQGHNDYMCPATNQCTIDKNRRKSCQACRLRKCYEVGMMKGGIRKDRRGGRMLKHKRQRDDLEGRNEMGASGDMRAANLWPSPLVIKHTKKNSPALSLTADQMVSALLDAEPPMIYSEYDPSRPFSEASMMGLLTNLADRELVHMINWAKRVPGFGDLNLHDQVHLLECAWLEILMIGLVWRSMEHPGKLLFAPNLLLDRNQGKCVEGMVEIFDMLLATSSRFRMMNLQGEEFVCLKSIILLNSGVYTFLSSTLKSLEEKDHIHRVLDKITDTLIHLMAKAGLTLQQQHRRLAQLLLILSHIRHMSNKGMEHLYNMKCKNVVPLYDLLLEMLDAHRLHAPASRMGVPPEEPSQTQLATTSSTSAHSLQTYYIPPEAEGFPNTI

`CC[C@H](c1ccc(O)cc1)[C@@H](CC)c1ccc(O)cc1`: the Ka in assay [1] was 8.3e+08.

`CCN1CN(CC)C(c2c(Cl)cccc2Cl)C1c1c(Cl)cccc1Cl` (cis isomer): the Effect in assay [2] was 19.7; in assay [3] it was 12.8; in assay [4], 17.1; in assay [5], 22.3. The Ka in [1] stood at 200000.

Turning to `CCN1CN(CC)C(c2cc(Cl)cc(Cl)c2)C1c1cc(Cl)cc(Cl)c1` (cis isomer), the inhibition in assay [6] is under 10%.

Turning to `CCCCNC(c1c(Cl)cccc1Cl)C(NCCCC)c1c(Cl)cccc1Cl` (stereo in doubt), the inhibition in assay [6] is under 10%.

With `CCCCNC(c1ccc(Cl)c(Cl)c1)C(NCCCC)c1ccc(Cl)c(Cl)c1` (stereo in doubt), in assay [6], the inhibition is under 10%.

On to `CCCCNC(c1ccc(Cl)cc1Cl)C(NCCCC)c1ccc(Cl)cc1Cl` (stereo in doubt), for which, in assay [6], the inhibition was under 10%.

With `CCCN1CN(CCC)C(c2c(Cl)cccc2Cl)C1c1c(Cl)cccc1Cl` (stereo in doubt), the Effect in assay [2] worked out at 16.2; in [3], 12.8; in assay [4] it was 17.7; in [5], 19.7; in assay [7], 24.5. The compound also had a Ka in assay [1] of 320000.

Turning to `CCCNC(c1c(Cl)cccc1Cl)C(NCCC)c1c(Cl)cccc1Cl` (stereo in doubt), the Effect in [2] came out at 22.6; in assay [3], 12.9; in assay [4], 17.5; in assay [5], 31.3; in assay [8], 14.8. In addition, the Ka in [1] is 2.3e+06.

`CCCNC(c1ccc(Cl)cc1Cl)C(NCCC)c1ccc(Cl)cc1Cl` (stereo in doubt): the inhibition in assay [6] is under 10%.

Regarding `CCN1CN(CC)C(c2ccc(Cl)c(Cl)c2)C1c1ccc(Cl)c(Cl)c1` (stereo in doubt), the inhibition in [6] was under 10%.

On to `CCN1CN(CC)C(c2ccc(Cl)cc2Cl)C1c1ccc(Cl)cc1Cl` (stereo in doubt), for which the inhibition in assay [6] was under 10%.

For the compound `CCNC(c1c(Cl)cccc1Cl)C(NCC)c1c(Cl)cccc1Cl` (stereo in doubt), the Effect in assay [9] was 23.5; in [10], 27.4; in [11] it was 22.7; in assay [12], 35.6; in assay [13], 12.8. This compound returned a Ka in assay [1] of 670000.

Take `CCNC(c1cc(Cl)cc(Cl)c1)C(NCC)c1cc(Cl)cc(Cl)c1` (stereo in doubt): the inhibition in assay [6] is under 10%.

For the compound `CCNC(c1ccc(Cl)c(Cl)c1)C(NCC)c1ccc(Cl)c(Cl)c1` (stereo in doubt), the inhibition in [6] was under 10%.

Regarding `CCNC(c1ccc(Cl)cc1Cl)C(NCC)c1ccc(Cl)cc1Cl` (stereo in doubt), the inhibition in [6] is under 10%.

`CNC(c1c(Cl)cccc1Cl)C(NC)c1c(Cl)cccc1Cl` (stereo in doubt) had a Ka in assay [1] of 91000.

As to `CNC(c1ccc(Cl)cc1Cl)C(NC)c1ccc(Cl)cc1Cl` (stereo in doubt), in [6], the inhibition is under 10%.

As for `CNC(c1ccc(Cl)cc1Cl)C(NC)c1ccc(Cl)cc1Cl` (stereo in doubt; 2a (d,l)), the inhibition in assay [6] was under 10%.

Regarding `CCNC(c1ccc(Cl)cc1Cl)C(NCC)c1ccc(Cl)cc1Cl` (stereo in doubt; 2b (d,l)), in assay [6], the inhibition is under 10%.

Turning to `CCCNC(c1ccc(Cl)cc1Cl)C(NCCC)c1ccc(Cl)cc1Cl` (stereo in doubt; 2c (d,l)), the inhibition in assay [6] was under 10%.

For `CCCCNC(c1ccc(Cl)cc1Cl)C(NCCCC)c1ccc(Cl)cc1Cl` (stereo in doubt; 2d (d,l)), the inhibition in assay [6] is under 10%.

As for `CNC(c1c(Cl)cccc1Cl)C(NC)c1c(Cl)cccc1Cl` (stereo in doubt; 2e (d,l)), the Ka in assay [1] was determined as 140000.

In assay [1], `CCNC(c1c(Cl)cccc1Cl)C(NCC)c1c(Cl)cccc1Cl` (stereo in doubt; 2f (d,l)) returned a Ka of 130000.

Turning to `CCCNC(c1c(Cl)cccc1Cl)C(NCCC)c1c(Cl)cccc1Cl` (stereo in doubt; 2g (d,l)), the Effect in [2] came to 27.1; in [3], 12.9; in assay [4] it was 19.6; in assay [8], 15.5. Moreover, in [1], the Ka worked out at 830000.

For the compound `CCCCNC(c1c(Cl)cccc1Cl)C(NCCCC)c1c(Cl)cccc1Cl` (stereo in doubt; 2h (d,l)), the inhibition in [6] was under 10%.

`CCNC(c1ccc(Cl)c(Cl)c1)C(NCC)c1ccc(Cl)c(Cl)c1` (stereo in doubt; 2i (d,l)): the inhibition in assay [6] is under 10%.

Regarding `CCCCNC(c1ccc(Cl)c(Cl)c1)C(NCCCC)c1ccc(Cl)c(Cl)c1` (stereo in doubt; 2k (d,l)), the inhibition in [6] is under 10%.

With `CCNC(c1cc(Cl)cc(Cl)c1)C(NCC)c1cc(Cl)cc(Cl)c1` (stereo in doubt; 21 (d,l)), the inhibition in assay [6] was under 10%.

Consider `CCCCN1CN(CCCC)C(c2c(Cl)cccc2Cl)C1c1c(Cl)cccc1Cl` (stereo in doubt; cis), for which, in assay [6], the inhibition is under 10%.

As for `CN1CN(C)C(c2c(Cl)cccc2Cl)C1c1c(Cl)cccc1Cl` (stereo in doubt; cis), the Ka in assay [1] was determined as 180000.

Regarding `CCCCN1CN(CCCC)C(c2c(Cl)cccc2Cl)C1c1c(Cl)cccc1Cl` (stereo in doubt; trans), the inhibition in assay [6] was under 10%.

Compound `CN1CN(C)C(c2c(Cl)cccc2Cl)C1c1c(Cl)cccc1Cl` (stereo in doubt; trans) came in with a Ka in assay [1] of 480000.

Take `CCCN1CN(CCC)C(c2c(Cl)cccc2Cl)C1c1c(Cl)cccc1Cl` (trans isomer): the Effect in [2] came to 28; in [3] it was 12.9; in [4] it was 21.4; in [5], 43; in [8] it was 19.6. For the same compound, in assay [1], the Ka worked out at 1.6e+06.

Regarding `CCN1CN(CC)C(c2c(Cl)cccc2Cl)C1c1c(Cl)cccc1Cl` (trans isomer), the Effect in assay [14] stood at 22.8; in assay [15] it was 24.2; in assay [3] it was 14.9; in [16], 38.1; in assay [17], 46.2. Moreover, the Ka in [1] was determined as 200000.

As for `CCN1CN(CC)C(c2cc(Cl)cc(Cl)c2)C1c1cc(Cl)cc(Cl)c1` (trans isomer), the inhibition in assay [6] is under 10%.

Consider `CCN1CN(CC)C(c2ccc(Cl)c(Cl)c2)C1c1ccc(Cl)c(Cl)c1` (trans isomer), for which the inhibition in assay [6] was under 10%.

With `CCN1CN(CC)C(c2ccc(Cl)cc2Cl)C1c1ccc(Cl)cc1Cl` (trans isomer), the inhibition in [6] was under 10%.
